For 59 molecules, activation results are on record in PubChem BioAssay AID2520 (Sanford-Burnham Center for Chemical Genomics, 2010).

In all, about 330,000 compounds went through this assay and about 350 (0.11%) were called active.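 Rule for the calls: active = activation more than six SD over the plate average, tested at 20 µM; inactive = the rest.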 What follows is part of a selection rich in actives, with near analogues and random picks from the rest.

Sequence of Apelin receptor (Homo sapiens) (P35414 whole entry, looked up): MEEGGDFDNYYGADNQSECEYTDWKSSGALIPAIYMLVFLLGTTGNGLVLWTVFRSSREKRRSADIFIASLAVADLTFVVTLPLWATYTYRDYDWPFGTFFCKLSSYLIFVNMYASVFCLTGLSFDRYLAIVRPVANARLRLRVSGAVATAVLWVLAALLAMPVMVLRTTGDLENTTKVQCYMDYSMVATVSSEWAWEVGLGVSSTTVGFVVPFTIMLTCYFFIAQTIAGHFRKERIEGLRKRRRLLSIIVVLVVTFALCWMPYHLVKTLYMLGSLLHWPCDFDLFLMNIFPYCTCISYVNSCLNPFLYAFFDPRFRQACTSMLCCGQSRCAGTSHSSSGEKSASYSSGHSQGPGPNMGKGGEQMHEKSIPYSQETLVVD

The assay concerns the target Apelin receptor (Homo sapiens) (UniProt P35414). The experiment in a line: agonists of human apelin receptor APJ, primary screen, CHO-K1 cells, PathHunter beta-arrestin, luminescence (AID 2520). As to conditions: at 20 µM, stronger effect = higher value, 0% DMSO wells, 100% apelin. The essentials:
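Test system – PathHunter CHO-K1 APJ (AGTRL-1) beta-arrestin reporter cells · Input – 1000 cells/well · Compound – single test compound dose, 20 µM final, 1% DMSO · Times – compound stimulation 90 min at 25 °C, detection 60 min · Technique – beta-gal luminescence · Read-out basis – APJ–arrestin association signal · Control set – negative DMSO alone, positive Apelin-13 at 10 nM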
Take `FC(F)(F)c1ccc(CN2C[C@@H]3C(c4ccccc4)C4(c5ccccc5)CC3(C4)[C@H]2c2ccccc2)cc1` (some centres undefined): the activation is -0.566% (inactive).

On to `O=[N+]([O-])c1ccccc1N/N=C1\CCc2ccccc21`, for which the activation is -0.52% (inactive).

Turning to `Cc1ccnc(SCCn2c(N(C)Cc3ccccc3)nc3c2c(=O)n(C)c(=O)n3C)n1`, the activation was -0.694% (inactive).

For `CN1CCN(CCCCOc2ccccc2-c2ccccc2)CC1`, the activation is 3.27% (inactive).

In the case of `Fc1ccc(CNCc2ccc(Br)cc2)cc1`, the activation is -1.03% (inactive).

On to `Cc1ccc(NS(=O)(=O)c2ccc(-c3ccc(=O)[nH]n3)o2)c(C)c1`, for which the activation is 2.4% (inactive).

As for `O=S(=O)([N-]c1nc2ccccc2nc1-[n+]1ccc(Cc2ccccc2)cc1)c1ccc(Br)s1`, the activation is 3.3% (inactive).

In the case of `CCN1C(=O)c2cccc3c(N)ccc1c23`, the activation is 24% (active).

Turning to `CC(C)NC(=O)Nc1cccc2c1O[C@@H](CN(C)S(=O)(=O)c1ccc(F)cc1)[C@@H](C)CN([C@H](C)CO)C2=O`, the activation was -0.163% (inactive).

As to `CC(=O)N1c2ccc(S(=O)(=O)N3CCCC(C(=O)Nc4cccc(Cl)c4)C3)cc2CC1C` (centres undefined), the activation is -0.333% (inactive).

In the case of `CCC(=O)Nc1c(C)n[nH]c1C`, the activation is -0.823% (inactive).

Consider `CCn1c(SCC(=O)NC2CC2)nnc1-c1ccncc1`, for which the activation was -8.09% (inactive).

As for `CC1CN(C(=O)CCC(=O)NCCCN2CCC(Cc3ccccc3)CC2)c2cc(Cl)ccc2O1` (centres undefined), the activation was -4.59% (inactive).

Take `CC1=C(C/C=C(\C)CCCC(C)CCCC(C)CCCC(C)C)C(=O)c2ccccc2C1=O` (centres undefined): the activation was 16.4% (inactive).

With `Cc1ccnc(NS(=O)(=O)c2ccc(NC(=O)c3ccc(S(=O)(=O)N(C)C)cc3)cc2)n1`, the activation was -2.66% (inactive).

Turning to `Cc1cc(C)nc(NC2=NCC(=O)N2c2ccc(Cl)cc2)n1`, the activation was -2.04% (inactive).

With `N#Cc1cccc(NC(=O)COC(=O)c2ccccc2C(=O)c2ccc(Cl)c([N+](=O)[O-])c2)c1`, the activation was -0.51% (inactive).

Regarding `COCCn1nnnc1CN1CCC(NC(=O)Nc2cccc(OC)c2)CC1`, the activation was -0.645% (inactive).

In the case of `CC(=O)Nc1ccc(Sc2ccccc2C(=O)N2CCCC2)cn1`, the activation was -0.519% (inactive).

Regarding `CCCn1c(=S)[nH]c2ccc(C(F)(F)F)cc21`, the activation was 0.385% (inactive).

Take `O=C(Nc1ccc(F)c([N+](=O)[O-])c1)C1CC(=O)N(Cc2ccccc2)C1` (centres undefined): the activation is -2.4% (inactive).

In the case of `CCCc1nc(N2CCN(C)CC2)c2sc(=S)n(-c3ccccc3)c2n1`, the activation was -2.45% (inactive).

`Cc1noc(C)c1C(=O)NCC1COc2ccccc2O1` (centres undefined): the activation was -2.37% (inactive).

As to `Nc1nc(-c2sc3nc4c(cc3c2N)CCCC4)nc(N2CCOCC2)n1`, the activation was 12.3% (active).

On to `Cn1c(CC(=O)Nc2ccc(F)cc2)nnc1SCC(=O)NC1CCCCC1`, for which the activation is -3.67% (inactive).

For `CC1CCN(C(=O)c2ccc(S(=O)(=O)Cc3cc(F)ccc3F)c([N+](=O)[O-])c2)CC1`, the activation is 1.51% (inactive).

Take `CC1(C(=O)NNC(=S)NCC2CCCO2)CC1(Cl)Cl` (centres undefined): the activation is -1.22% (inactive).

Consider `Cc1ccnc(NC(=O)CCC(=O)N(CC(=O)NCCc2ccccc2)Cc2cccs2)c1`, for which the activation was -3.93% (inactive).

`CN(C(=O)CN1C(=O)NC(C)(CCc2ccccc2)C1=O)c1ccccc1` (centres undefined): the activation is -2.66% (inactive).

On to `O=C(Nc1nnc(C2CC2)s1)C1=NN(C2CCS(=O)(=O)C2)C(=O)CC1` (centres undefined), for which the activation is -2.11% (inactive).

Consider `COc1ccc(N(CCC#N)S(=O)(=O)c2ccc(Cl)cc2)cc1`, for which the activation is -5.53% (inactive).

With `Cc1cc(C(=O)OCC(=O)N2C(C)CCCC2C)c2ccccc2n1` (centres undefined), the activation is -2.15% (inactive).

Turning to `Cc1c(CCC(=O)O)c(=O)oc2cc3occ(-c4ccccc4)c3cc12`, the activation was -2.13% (inactive).

As for `Cc1cc(C)c2[nH]c(=O)c(CN(Cc3ccccc3)C(=S)NCCCN(C)C)cc2c1`, the activation is 20.2% (active).

With `Brc1ccc(CN2CC[C@H]3C=CCc4cccc(c43)C2)cc1`, the activation was -1.27% (inactive).

With `O=[N+]([O-])c1cc(Cl)cc(/C=N/NC(=S)Nc2cc(S(=O)(=O)N3CCOCC3)ccc2Cl)c1O`, the activation is -5.98% (inactive).

With `CC(=O)NC(=S)Nc1ccc(NC(=O)c2cccnc2)cc1`, the activation was 3.75% (inactive).

On to `O=C1CCC(=O)N1c1ccc(NCCc2ccccc2F)c([N+](=O)[O-])c1`, for which the activation is -3.51% (inactive).

For the molecule `CN(C)c1nc2n(c(=O)n1)CCO2`, the activation is -2.79% (inactive).

For the molecule `O=c1ccc(-c2ccc(S(=O)(=O)Nc3ccccc3)o2)n[nH]1`, the activation is 2.43% (inactive).

Take `CC1=C/C(=N\OS(=O)(=O)c2ccccc2)C=CC1=O`: the activation is 40.6% (active).

As to `COC(=O)c1ccc(C)c(NC(=O)C2CC(=O)N(C3CCCC(C)C3C)C2)c1` (centres undefined), the activation was -2.02% (inactive).

For the molecule `COC(=O)c1ccc(COc2ccc(/C=N/NC(=O)C(=O)Nc3ccc(OC)cc3)cc2OC)o1`, the activation is -4.37% (inactive).

As for `COC(=O)c1ccc(NC(=O)CSc2nnc(C3CC3)n2C)cc1`, the activation was -3.11% (inactive).

`O=C(CCS(=O)(=O)c1ccc2c(c1)NC(=O)CS2)NCc1ccccc1Cl`: the activation was 0.174% (inactive).

`O=C(OCC(=O)c1cccs1)c1ccc([N+](=O)[O-])o1`: the activation is 3.99% (inactive).

In the case of `COc1ccc2c(c1)N(C)/C(=C1/SC(=S)N(NC(C)=O)C1=O)S2`, the activation was -1.51% (inactive).

As for `COCC(=O)Nc1cc(C(=O)OC)cc(C(=O)OC)c1`, the activation was -0.719% (inactive).

In the case of `CCCCC(=O)Nc1cc(C)c2c(=O)oc3ccccc3c2n1`, the activation was 7.83% (inactive).

On to `COc1ccc(NC(=O)CC(NC(C)c2ccccc2)C(=O)O)cc1` (centres undefined), for which the activation was -1.25% (inactive).

Turning to `CC(=O)NCC(=O)N1CCC(n2nccc2NC(=O)CCCc2ccccc2)CC1`, the activation was -2.51% (inactive).

For `Cc1ccc(-n2nc(N)c3c(=O)oc(N(C)C)nc32)cc1`, the activation was -1.59% (inactive).

Take `Cc1nc(N2CCOCC2)nc2c1CCCC2`: the activation is 0.237% (inactive).

With `CC(C)(C)C1CCC(=NNC(=O)c2ccc(Br)o2)CC1` (centres undefined), the activation was -3.06% (inactive).

`O=C1C=CC(=O)N1c1ccc(N2CCCCC2)cc1`: the activation is -5.18% (inactive).

For `COc1ccc(S(=O)(=O)Nc2ccc(F)cc2)c(C)c1C`, the activation is -0.449% (inactive).

`COc1cc(NC(=O)COC(=O)c2cc(S(=O)(=O)N3CCOCC3)ccc2F)cc(OC)c1`: the activation is -0.441% (inactive).

For `CC(NC(=O)c1ccc(Cl)cc1)C(=O)N1CCCCC1` (centres undefined), the activation was 0.246% (inactive).

In the case of `CN(c1ccccc1)S(=O)(=O)c1ccc(Cl)c(C(=O)OCC(=O)N2CCOCC2)c1`, the activation was -4.02% (inactive).
